Results taken from ChEMBL document CHEMBL1130044, “Design, synthesis, and evaluation of tetrahydropyrimidinones as an example of a general approach to nonpeptide HIV protease inhibitors” (J Med Chem, 1997).

How the values were obtained:
[1] = test system: Human immunodeficiency virus type 1 (RF/HAT ISOLATE); experiment: Reduction in HIV viral RNA concentration by 90% in MT-2 cells infected with HIV-1RF.; assay type: functional; details: Human immunodeficiency virus 1, RF, MT2
How it was run: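 MT-2 cells infected with HIV-1RF; viral RNA transcript accumulation measured 3 days post-infection; value is the compound concentration lowering viral RNA by 90% from the reference level.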

[2] = target: Human immunodeficiency virus type 1 protease (Human immunodeficiency virus 1, UniProt Q72874); experiment: Binding affinity against HIV protease
How it was run: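 HIV protease inhibition measured as cleavage of a fluorescent substrate, with the cleavage products quantified by HPLC. Ki values were derived from this assay.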

MT2 = experiment: Concentration required to reduce HIV viral RNA concentration by 90% in MT-2 cells infected with HIV-1RF was determined; details: Homo sapiens

IC90 (MT2)	Compound	IC90 [1]	Ki [2]
	COC(=O)c1cccc(CN2C(=O)N(Cc3cccc(C(=O)OC)c3)[C@@H](Cc3ccccc3)[C@@H](O)[C@@H]2CCc2ccccc2)c1	> 5000 nM	
	Nc1ccc(CN2C(=O)N(Cc3ccc(N)c(F)c3)[C@H](Cc3ccccc3)[C@H](O)[C@H]2CCc2ccccc2)cc1F	540 nM	8 nM
	O=C1N(Cc2ccc(CO)cc2)[C@H](CCc2ccccc2)[C@@H](O)[C@@H](Cc2ccccc2)N1Cc1ccc(CO)cc1	3600 nM	2.5 nM
	O=C1N(Cc2cccc(O)c2)[C@H](Cc2ccccc2)C(O)[C@@H](Cc2ccccc2)N1Cc1cccc(O)c1		33 nM
	O=C1N(Cc2cccc(CO)c2)[C@@H](CCc2ccccc2)[C@H](O)[C@H](Cc2ccccc2)N1Cc1cccc(CO)c1	> 5000 nM	550 nM
80000 nM	O=C1N(Cc2ccccc2)[C@@H](Cc2ccccc2)C(O)[C@H](Cc2ccccc2)N1Cc1ccccc1		
260 nM	O=C1N(Cc2ccc3ccccc3c2)C(Cc2ccccc2)P(=O)(O)C(Cc2ccccc2)N1Cc1ccc2ccccc2c1 (stereo unspecified)		
	NC(=O)c1cc(CN2C(=O)N(Cc3ccc(F)c(C(N)=O)c3)[C@H](Cc3ccccc3)[C@H](O)[C@H]2CCc2ccccc2)ccc1F	490 nM	1.4 nM
	NC(=O)c1cccc(CN2C(=O)N(Cc3cccc(C(N)=O)c3)[C@H](Cc3ccccc3)[C@H](O)[C@H]2CCc2ccccc2)c1	35 nM	0.088 nM
	O=C1N(CC2CC2)[C@H](CCc2ccccc2)[C@@H](O)[C@@H](Cc2ccccc2)N1CC1CC1	5200 nM	3.8 nM
	CNc1cccc(CN2C(=O)N(Cc3cccc(NC)c3)[C@H](Cc3ccccc3)[C@H](O)[C@H]2CCc2ccccc2)c1	328 nM	4.9 nM
	Nc1cc(CN2C(=O)N(Cc3ccc(F)c(N)c3)[C@H](Cc3ccccc3)[C@H](O)[C@H]2CCc2ccccc2)ccc1F	36 nM	0.25 nM
	COC(=O)c1ccc(CN2C(=O)N(Cc3ccc(C(=O)OC)cc3)[C@H](Cc3ccccc3)[C@H](O)[C@H]2CCc2ccccc2)cc1	> 5000 nM	1970 nM
	N#Cc1cccc(CN2C(=O)N(Cc3cccc(C#N)c3)[C@H](Cc3ccccc3)[C@H](O)[C@H]2CCc2ccccc2)c1	1600 nM	11 nM
	NC(=O)c1cccc(CN2C(=O)N(Cc3cccc(C(N)=O)c3)[C@@H](Cc3ccccc3)[C@@H](O)[C@@H]2CCc2ccccc2)c1	> 5000 nM	4800 nM
	COC(=O)c1cccc(CN2C(=O)N(Cc3cccc(C(=O)OC)c3)[C@H](Cc3ccccc3)[C@H](O)[C@H]2CCc2ccccc2)c1	> 5000 nM	
	O=C1N(Cc2ccccc2)[C@H](CCc2ccccc2)[C@@H](O)[C@@H](Cc2ccccc2)N1Cc1ccccc1	2800 nM	15 nM
	N=C(NO)c1cccc(CN2C(=O)N(Cc3cccc(/C(N)=N/O)c3)[C@H](CCc3ccccc3)[C@@H](O)[C@H]2Cc2ccccc2)c1	49 nM	
	Nc1cccc(CN2C(=O)N(Cc3cccc(N)c3)[C@H](Cc3ccccc3)[C@H](O)[C@H]2CCc2ccccc2)c1	365 nM	1.7 nM
	N#Cc1cccc(CN2C(=O)N(Cc3cccc(C#N)c3)[C@@H](Cc3ccccc3)[C@@H](O)[C@@H]2CCc2ccccc2)c1	> 5000 nM	8000 nM
	COC(=O)c1cccc(CN2C(=O)C(=O)N(Cc3cccc(C(=O)OC)c3)[C@H](Cc3ccccc3)[C@H](O)[C@H]2CCc2ccccc2)c1		40 nM
	N=C(NO)c1cccc(CN2C(=O)N(Cc3cccc(/C(N)=N\O)c3)[C@@H](CCc3ccccc3)[C@H](O)[C@@H]2Cc2ccccc2)c1	> 5000 nM	
	O=C1N[C@H](CCc2ccccc2)[C@@H](O)[C@@H](Cc2ccccc2)N1	> 5000 nM	
	O=C1N(Cc2cccc(CO)c2)[C@H](CCc2ccccc2)[C@@H](O)[C@@H](Cc2ccccc2)N1Cc1cccc(CO)c1	109 nM	0.49 nM
	O=C1N(Cc2cccc(O)c2)[C@H](CCc2ccccc2)[C@@H](O)[C@@H](Cc2ccccc2)N1Cc1cccc(O)c1	115 nM	0.3 nM
